Test results from ChEMBL document CHEMBL4190234, “Design, synthesis and anticancer activity of new monastrol analogues bearing 1,3,4-oxadiazole moiety” (Eur J Med Chem, 2017).

Legend:
Format in all cases: functional
ACHN = assay: Growth inhibition of human ACHN cells at 10 uM incubated for 48 hrs by sulforhodamine B assay relative to control; settings: read-out: GI
Outline: (§1)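 Single-dose screen at 10 μM final: cells in RPMI 1640, 5% FBS, 2 mM L-glutamine, plated 5,000–40,000/well, preincubated 24 h at 37°C, 5% CO2; drug 48 h; adherent cells fixed with 10% TCA, suspension cells with 16% TCA; SRB stain, absorbance 515 nm; percentage growth versus untreated control, with time-zero plates.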

NCI-H322M = assay: Growth inhibition of human NCI-H322M cells at 10 uM incubated for 48 hrs by sulforhodamine B assay relative to control; settings: read-out: GI; outline: as §1
T47D = assay: Growth inhibition of human T47D cells at 10 uM incubated for 48 hrs by sulforhodamine B assay relative to control; settings: read-out: GI
Outline: (§2)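 NCI single-dose screen: cells grown in RPMI 1640 with 5% FBS and 2 mM L-glutamine, plated at 5,000–40,000 cells/well and preincubated 24 h at 37 °C, 5% CO2. Compounds taken from DMSO stock and tested at final 10 µM for 48 h. Cells fixed with TCA, stained with 0.4% SRB, absorbance read at 515 nm. Percentage growth calculated against untreated controls; controls held DMSO at the same dilution.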

Malme-3M = assay: Growth inhibition of human MALME-3M cells at 10 uM incubated for 48 hrs by sulforhodamine B assay relative to control; settings: read-out: GI; outline: as §1
SR = assay: Growth inhibition of human SR cells at 10 uM incubated for 48 hrs by sulforhodamine B assay relative to control; settings: read-out: GI; outline: as §2
RPMI-8226 = assay: Growth inhibition of human RPMI8226 cells at 10 uM incubated for 48 hrs by sulforhodamine B assay relative to control; settings: RPMI-8226, 48 h, read-out: GI; outline: as §1
M14 = assay: Growth inhibition of human M14 cells at 10 uM incubated for 48 hrs by sulforhodamine B assay relative to control; settings: M14, 48 h, read-out: GI; outline: as §1
SF-268 = assay: Growth inhibition of human SF268 cells at 10 uM incubated for 48 hrs by sulforhodamine B assay relative to control; settings: SF-268, 48 h, read-out: GI; outline: as §2
SK-MEL-2 = assay: Growth inhibition of human SK-MEL-2 cells at 10 uM incubated for 48 hrs by sulforhodamine B assay relative to control; settings: SK-MEL-2, 48 h, read-out: GI; outline: as §2
SF-295 = assay: Growth inhibition of human SF295 cells at 10 uM incubated for 48 hrs by sulforhodamine B assay relative to control; settings: SF-295, 48 h, read-out: GI; outline: as §2
MDA-MB-231 = assay: Growth inhibition of human MDA-MB-231 cells at 10 uM incubated for 48 hrs by sulforhodamine B assay relative to control; settings: MDA-MB-231, 48 h, read-out: GI; outline: as §1
K562 = assay: Growth inhibition of human K562 cells at 10 uM incubated for 48 hrs by sulforhodamine B assay relative to control; settings: K562, 48 h, read-out: GI; outline: as §1
COLO 205 = assay: Growth inhibition of human COLO205 cells at 10 uM incubated for 48 hrs by sulforhodamine B assay relative to control; settings: COLO 205, 48 h, read-out: GI; outline: as §1
NCI-H460 = assay: Growth inhibition of human NCI-H460 cells at 10 uM incubated for 48 hrs by sulforhodamine B assay relative to control; settings: NCI-H460, 48 h, read-out: GI; outline: as §1
CCRF-CEM = assay: Growth inhibition of human CCRF-CEM cells at 10 uM incubated for 48 hrs by sulforhodamine B assay relative to control; settings: read-out: GI; outline: as §1
IGROV-1 = assay: Growth inhibition of human IGROV1 cells at 10 uM incubated for 48 hrs by sulforhodamine B assay relative to control; settings: IGROV-1, 48 h, read-out: GI; outline: as §1
TK-10 = assay: Growth inhibition of human TK10 cells at 10 uM incubated for 48 hrs by sulforhodamine B assay relative to control; settings: TK-10, 48 h, read-out: GI; outline: as §2
SW-620 = assay: Growth inhibition of human SW620 cells at 10 uM incubated for 48 hrs by sulforhodamine B assay relative to control; settings: SW-620, 48 h, read-out: GI; outline: as §2
Hs-578T = assay: Growth inhibition of human Hs 578T cells at 10 uM incubated for 48 hrs by sulforhodamine B assay relative to control; settings: read-out: GI; outline: as §1
HT-29 = assay: Growth inhibition of human HT-29 cells at 10 uM incubated for 48 hrs by sulforhodamine B assay relative to control; settings: HT-29, 48 h, read-out: GI; outline: as §1
PC-3 = assay: Growth inhibition of human PC3 cells at 10 uM incubated for 48 hrs by sulforhodamine B assay relative to control; settings: PC-3, 48 h, read-out: GI; outline: as §1
KM12 = assay: Growth inhibition of human KM12 cells at 10 uM incubated for 48 hrs by sulforhodamine B assay relative to control; settings: KM12, 48 h, read-out: GI; outline: as §1
LOX IMVI = assay: Growth inhibition of human LOXIMVI cells at 10 uM incubated for 48 hrs by sulforhodamine B assay relative to control; settings: read-out: GI; outline: as §1
OVCAR-8 = assay: Growth inhibition of human OVCAR8 cells at 10 uM incubated for 48 hrs by sulforhodamine B assay relative to control; settings: OVCAR-8, 48 h, read-out: GI; outline: as §1
UACC-62 = assay: Growth inhibition of human UACC62 cells at 10 uM incubated for 48 hrs by sulforhodamine B assay relative to control; settings: UACC-62, 48 h, read-out: GI; outline: as §2
MCF7 = assay: Growth inhibition of human MCF7 cells at 10 uM incubated for 48 hrs by sulforhodamine B assay relative to control; settings: MCF7, 48 h, read-out: GI; outline: as §1
SK-MEL-28 = assay: Growth inhibition of human SK-MEL-28 cells at 10 uM incubated for 48 hrs by sulforhodamine B assay relative to control; settings: SK-MEL-28, 48 h, read-out: GI; outline: as §2
SK-MEL-5 = assay: Growth inhibition of human SK-MEL-5 cells at 10 uM incubated for 48 hrs by sulforhodamine B assay relative to control; settings: SK-MEL-5, 48 h, read-out: GI; outline: as §2
UACC-257 = assay: Growth inhibition of human UACC257 cells at 10 uM incubated for 48 hrs by sulforhodamine B assay relative to control; settings: UACC-257, 48 h, read-out: GI; outline: as §2
SNB-19 = assay: Growth inhibition of human SNB19 cells at 10 uM incubated for 48 hrs by sulforhodamine B assay relative to control; settings: SNB-19, 48 h, read-out: GI; outline: as §2
U-251 = assay: Growth inhibition of human U251 cells at 10 uM incubated for 48 hrs by sulforhodamine B assay relative to control; settings: U-251, 48 h, read-out: GI; outline: as §2

| Structure (SMILES) | inhibition of growth at 10 µM (ACHN) [%] | inhibition of growth at 10 µM (NCI-H322M) [%] | inhibition of growth at 10 µM (T47D) [%] | inhibition of growth at 10 µM (Malme-3M) [%] | inhibition of growth at 10 µM (SR) [%] | inhibition of growth at 10 µM (RPMI-8226) [%] | inhibition of growth at 10 µM (M14) [%] | inhibition of growth at 10 µM (SF-268) [%] | inhibition of growth at 10 µM (SK-MEL-2) [%] | inhibition of growth at 10 µM (SF-295) [%] | inhibition of growth at 10 µM (MDA-MB-231) [%] | inhibition of growth at 10 µM (K562) [%] | inhibition of growth at 10 µM (COLO 205) [%] | inhibition of growth at 10 µM (NCI-H460) [%] | inhibition of growth at 10 µM (CCRF-CEM) [%] | inhibition of growth at 10 µM (IGROV-1) [%] | inhibition of growth at 10 µM (TK-10) [%] | inhibition of growth at 10 µM (SW-620) [%] | inhibition of growth at 10 µM (Hs-578T) [%] | inhibition of growth at 10 µM (HT-29) [%] | also measured |
| --- | --- | --- | --- | --- | --- | --- | --- | --- | --- | --- | --- | --- | --- | --- | --- | --- | --- | --- | --- | --- | --- |
| CCOC(=O)C1=C(C)NC(SCc2nnc(-c3ccc(Cl)cc3)o2)=NC1c1ccccc1 (stereo not given) | < 10 | < 10 | 53.8 | < 10 | 24.9 | 27.3 | 19.5 | < 10 | 34.5 | 23.4 | < 10 | 25.2 | 10.4 | < 10 | 12.4 | < 10 | 30.8 | < 10 | < 10 | 22.3 | inhibition of growth at 10 µM (PC-3): 42.2%; inhibition of growth at 10 µM (KM12): 10.3%; inhibition of growth at 10 µM (LOX IMVI): 11.1%; inhibition of growth at 10 µM (OVCAR-8): 20.4%; inhibition of growth at 10 µM (UACC-62): 34.9%; inhibition of growth at 10 µM (MCF7): 18.2%; inhibition of growth at 10 µM (SK-MEL-28): < 10%; inhibition of growth at 10 µM (SK-MEL-5): < 10%; inhibition of growth at 10 µM (UACC-257): 25.9%; inhibition of growth at 10 µM (SNB-19): 11.7%; inhibition of growth at 10 µM (U-251): 21.2% |
| CCOC(=O)C1=C(C)NC(SCc2nnc(-c3ccc(Cl)cc3)o2)=NC1c1ccc(OC)cc1 (stereo not given) | < 10 | < 10 | 15.2 | < 10 | 18.1 | 18.3 | < 10 | < 10 | < 10 | < 10 | 10.2 | < 10 | < 10 | < 10 | 12.9 | 17.8 | < 10 | < 10 | < 10 | < 10 | inhibition of growth at 10 µM (PC-3): 17.9%; inhibition of growth at 10 µM (KM12): < 10%; inhibition of growth at 10 µM (LOX IMVI): < 10%; inhibition of growth at 10 µM (OVCAR-8): < 10%; inhibition of growth at 10 µM (UACC-62): 15.3%; inhibition of growth at 10 µM (MCF7): < 10%; inhibition of growth at 10 µM (SK-MEL-28): < 10%; inhibition of growth at 10 µM (SK-MEL-5): < 10%; inhibition of growth at 10 µM (UACC-257): < 10%; inhibition of growth at 10 µM (SNB-19): 12.5%; inhibition of growth at 10 µM (U-251): 10.1% |
| CCOC(=O)C1=C(C)NC(SCc2nnc(-c3ccc(Cl)cc3)o2)=NC1c1ccc(Br)cc1 (stereo not given) | 30.3 | 13.6 | 52 | 16.9 | 61.2 | 61.6 | 26 | 13.3 | < 10 | 26.4 | 40.2 | 39.3 | 22.4 | 19.6 | 56.6 | 34.5 | 20.1 | < 10 | 12.9 | 21.3 | inhibition of growth at 10 µM (PC-3): 51.2%; inhibition of growth at 10 µM (KM12): 24%; inhibition of growth at 10 µM (LOX IMVI): 25.1%; inhibition of growth at 10 µM (OVCAR-8): 27.3%; inhibition of growth at 10 µM (UACC-62): 44.7%; inhibition of growth at 10 µM (MCF7): 55.2%; inhibition of growth at 10 µM (SK-MEL-28): 18.7%; inhibition of growth at 10 µM (SK-MEL-5): 48.6%; inhibition of growth at 10 µM (UACC-257): 27%; inhibition of growth at 10 µM (SNB-19): 28%; inhibition of growth at 10 µM (U-251): 34.3% |
| CCOC(=O)C1=C(C)NC(SCc2nnc(-c3ccc(Cl)cc3)o2)=NC1c1ccc(Cl)cc1 (stereo not given) | 35.9 | 17.7 | 50.1 | 18.3 | 57.1 | 64.2 | 30.7 | 14 | < 10 | 25.9 | 37.3 | 44.2 | 20.4 | 21.1 | 60.3 | 37.7 | 22.5 | 14.1 | 16.3 | 24.8 | inhibition of growth at 10 µM (PC-3): 51.2%; inhibition of growth at 10 µM (KM12): 30.3%; inhibition of growth at 10 µM (LOX IMVI): 23.1%; inhibition of growth at 10 µM (OVCAR-8): 25.2%; inhibition of growth at 10 µM (UACC-62): 50.1%; inhibition of growth at 10 µM (MCF7): 51%; inhibition of growth at 10 µM (SK-MEL-28): 20.2%; inhibition of growth at 10 µM (SK-MEL-5): 59.1%; inhibition of growth at 10 µM (UACC-257): 13.1%; inhibition of growth at 10 µM (SNB-19): 27%; inhibition of growth at 10 µM (U-251): 26.1% |
| CCOC(=O)C1=C(C)NC(SCc2nnc(-c3ccc(Cl)cc3)o2)=NC1c1ccc(F)cc1 (stereo not given) | < 10 | < 10 | 27.1 | < 10 | 16.7 | 25.8 | < 10 | < 10 | < 10 | < 10 | < 10 | 14.4 | < 10 | < 10 | 16.9 | 17.1 | 13.9 | < 10 | < 10 | 10.3 | inhibition of growth at 10 µM (PC-3): 23.4%; inhibition of growth at 10 µM (KM12): < 10%; inhibition of growth at 10 µM (LOX IMVI): < 10%; inhibition of growth at 10 µM (OVCAR-8): 11.7%; inhibition of growth at 10 µM (UACC-62): 10.7%; inhibition of growth at 10 µM (MCF7): 13.3%; inhibition of growth at 10 µM (SK-MEL-28): < 10%; inhibition of growth at 10 µM (SK-MEL-5): 12.5%; inhibition of growth at 10 µM (UACC-257): < 10%; inhibition of growth at 10 µM (SNB-19): 11.6%; inhibition of growth at 10 µM (U-251): 10.1% |
